The entries come from a sample that favours hits as a whole.
HCT116 bCat-KO: beta-catenin-lacking colon tumor cell growth suppression | 140,000 compounds, 1.5% hits | viability, % at 10 µM | HCT116 beta-catenin knockout viability, CellTiter-Glo, 60 h; active compounds read low;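 active = viability at or under a set limit, the compound median less 4 SD, cut at about 6% in these data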;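 also: 0% = Hyamine 1622 control at 20 µM and 100% = untreated cell control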
H69AR inhibit: blocks growth of human H69AR lung tumor cells; H69AR lung tumor viability, ATP luminescence, 72 h; active compounds read low; 85,000 compounds, 6% hits; viability, % at 10 µM; AID 598;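 active = viability at or below 40%; inactive = viability above 40%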;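 also: multidrug resistant small cell line overexpressing MRP-1 efflux transporter; 100% = mean luminescence of untreated control wells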
PTEN del growth: PTEN-deleted cell growth suppression. viability, % at 10 µM. HCT116 PTEN-null viability, CellTiter-Glo, 60 h; active compounds read low. 140,000 compounds, 1.2% hits;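 active = viability at or below a set limit, 4 SD under the median of all tested compounds, cut at about 3.7% in these data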;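 also: PTEN knockout HCT116 line with beta catenin targeted HCT116 as companion control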
HUVEC inhibit: inhibitors of human endothelial cell proliferation; 86,000 compounds, 1.1% hits; viability, % at 10 µM (by protocol); HUVEC proliferation, CellTiter-Glo luminescence, 72 h; active compounds read low;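 active = viability at or below 30%; inactive = viability above 30%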;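 also: 100% = median luminescence of DMSO-only cell control wells on each plate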
Fibroblast inh: blocks proliferation of human lung fibroblasts; LL 47 human lung fibroblast viability, ATP luminescence; active compounds read low; viability, % at 10 µM; 85,000 compounds, 1.1% hits;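 active = viability at or below 50% in the single dose screen; inactive = viability above 50%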;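 also: compound exposure lasted 72 h before the ATP readout; 100% = median luminescence of untreated cell-only wells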
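Material: human lung fibroblast line LL 47, low passage; Evaluation: viability percentage against median untreated-cell control; Buffer or medium: 15% FBS in IMEM; Incubation: 72 h compound exposure at 37 °C after overnight plating; Dosing: 0.1% DMSO in all compound wells; Measured by: CellTiter-Glo luminescence.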
An asterisk follows results filed as active.

Screening CCCc1cc(=O)n2[nH]c(C)c(-c3ccccc3)c2n1 returned HCT116 bCat-KO 89, H69AR inhibit 55, PTEN del growth 83, HUVEC inhibit 76 and Fibroblast inh 103.
`CSc1ccc(/C=C/C(=O)c2ccc(NC(C)=O)cc2)cc1` gave HCT116 bCat-KO 95 and PTEN del growth 105.
Cc1cc(C)cc(NC2=NC3(CCCCC3)N=C(N)N2)c1 was read as HCT116 bCat-KO 21, H69AR inhibit 18*, PTEN del growth 22, HUVEC inhibit 63 and Fibroblast inh 56.
Screening CC1CC(C)CN(S(=O)(=O)c2ccc(C(=O)Nc3nnc(-c4cccs4)o3)cc2)C1 (stereo not drawn) returned HCT116 bCat-KO 14, H69AR inhibit 45, PTEN del growth 7, HUVEC inhibit 4.2* and Fibroblast inh 72.
Screening O=C(CNc1ccccc1)N/N=C/c1ccc([N+](=O)[O-])o1 returned HCT116 bCat-KO 2.6* and PTEN del growth 4.
Screening Cn1nc(CC(=O)NCc2ccc(F)cc2)c2ccccc2c1=O returned HCT116 bCat-KO 69, H69AR inhibit 97, PTEN del growth 74, HUVEC inhibit 104 and Fibroblast inh 93.
`CCOC(=O)Cn1c(=O)oc2cc(S(=O)(=O)Nc3cccc(C)c3)ccc21` gave HCT116 bCat-KO 5.2*, H69AR inhibit 101, PTEN del growth 16, HUVEC inhibit 83 and Fibroblast inh 101.
Screening Cc1ccc(S(=O)(=O)N2CCCN(S(=O)(=O)c3ccc4c(c3)OCCO4)CC2)cc1 returned HCT116 bCat-KO 107, H69AR inhibit 32*, PTEN del growth 92, HUVEC inhibit 95 and Fibroblast inh 93.
`CCCc1ccc(OCc2nc(-c3ccc(NC(=O)c4ccco4)cc3)no2)cc1` gave HCT116 bCat-KO 11, H69AR inhibit 9.2*, PTEN del growth 10, HUVEC inhibit 51 and Fibroblast inh 51.
`N#Cc1cc2c(nc1SCC(=O)Nc1sc3c(c1C#N)CCC3)CCCCC2` gave HCT116 bCat-KO 84, H69AR inhibit 20*, PTEN del growth 75, HUVEC inhibit 79 and Fibroblast inh 86.
`CC1=CC(C)(C)Nc2ccc(OC(=O)CCN3C(=O)c4ccccc4C3=O)cc21` gave HCT116 bCat-KO 1.2* and PTEN del growth 1.5*.
For CCOC(=O)c1c(C)oc2c1c(C(c1cccnc1)N1CCCCC1)c(O)c1ccccc12 (stereo not drawn) the results were HCT116 bCat-KO 25, H69AR inhibit 7.3*, PTEN del growth 23, HUVEC inhibit 48 and Fibroblast inh 54.
COCCN1CSC(=S)N(Cc2ccco2)C1 was read as HCT116 bCat-KO 25, H69AR inhibit 0.8*, PTEN del growth 41, HUVEC inhibit 70 and Fibroblast inh 82.
COc1ccc(OCCN2C(=O)NC3(CCc4ccccc4C3)C2=O)cc1 (stereo not drawn) was read as HCT116 bCat-KO 93 and PTEN del growth 91.
For c1ccc(-c2nc(NCc3cccnc3)c3oc4ccccc4c3n2)cc1 the results were HCT116 bCat-KO 58, H69AR inhibit 38*, PTEN del growth 52, HUVEC inhibit 67 and Fibroblast inh 87.
For CC(C)Cc1cc(C(=O)Nc2sc3c(c2C#N)CCCC3)no1 the results were HCT116 bCat-KO 96, H69AR inhibit 91, PTEN del growth 90, HUVEC inhibit 97 and Fibroblast inh 91.
Screening CCCCN(CC)S(=O)(=O)c1ccc(C(=O)N=c2sc3cc(NC(C)=O)ccc3n2C)cc1 returned HCT116 bCat-KO 0.6* and PTEN del growth 0.7*.
For CC(=O)Nc1ccc(NC(=O)CSc2nnc(-c3ccco3)n2Cc2ccco2)cc1 the results were HCT116 bCat-KO 70, H69AR inhibit 11*, PTEN del growth 86, HUVEC inhibit 92 and Fibroblast inh 94.
Screening CN(C)CCCN1C(=O)C(=O)/C(=C(/O)c2ccc(S(=O)(=O)N(C)C)cc2)C1c1ccncc1 (stereo not drawn) returned H69AR inhibit 104, HUVEC inhibit 95 and Fibroblast inh 107.
Screening CCOC(=O)c1[nH]c(C)c(/C(O)=C2\C(=O)C(=O)N(CCN(C)C)C2c2ccc(C)o2)c1C (stereo not drawn) returned HCT116 bCat-KO 32, H69AR inhibit 19*, PTEN del growth 35, HUVEC inhibit 75 and Fibroblast inh 97.
Screening CC(=O)C(C(C)=O)c1c(Cl)c(O)c(O)c2c(C(=O)c3ccccc3)coc12 returned HCT116 bCat-KO 62, H69AR inhibit 1.6*, PTEN del growth 66, HUVEC inhibit 66 and Fibroblast inh 47*.
Screening COc1cc(CNC2CCCC2)cc(Cl)c1OCc1ccc(F)cc1 returned HCT116 bCat-KO 48 and PTEN del growth 64.
Cc1cnc(C(=O)OCC(=O)Nc2oc(-c3ccccc3)c(-c3ccccc3)c2C#N)cn1 was read as HCT116 bCat-KO 99, H69AR inhibit 34*, PTEN del growth 96, HUVEC inhibit 98 and Fibroblast inh 71.
Screening Cc1nn(Cc2ccc(F)cc2)c(Cl)c1/C=N/NC(=O)c1cccnc1 returned HCT116 bCat-KO 99 and PTEN del growth 99.
CCCCOc1ccc(C(=O)Nc2ccc(N3CCN(C)CC3)cc2)cc1 was read as HCT116 bCat-KO 1.5*, H69AR inhibit 23*, PTEN del growth 1.8*, HUVEC inhibit 32 and Fibroblast inh 28*.
Screening CC1(c2ccccc2)CC(C)(C)N2C(=O)/C(=C3\SC(=S)NC3=O)c3cccc1c32 (stereo not drawn) returned HCT116 bCat-KO 77 and PTEN del growth 68.
Cc1onc(-c2c(F)cccc2Cl)c1C(=O)N1CCc2ccccc21 was read as HCT116 bCat-KO 70, H69AR inhibit 30*, PTEN del growth 63, HUVEC inhibit 103 and Fibroblast inh 109.
For Cc1cc(C(=O)Nc2cc(C)n(Cc3ccc(Cl)cc3)n2)no1 the results were HCT116 bCat-KO 73, H69AR inhibit 94, PTEN del growth 75, HUVEC inhibit 103 and Fibroblast inh 94.
Screening CCOC(=O)c1[nH]c(C)c(C(=O)Nc2ccccc2F)c1C returned HCT116 bCat-KO 23, H69AR inhibit 23*, PTEN del growth 20, HUVEC inhibit 56 and Fibroblast inh 64.
For O=C(NC(=S)Nc1ccc2c(c1)OCO2)c1ccc(Cl)cc1 the results were HCT116 bCat-KO 0.2* and PTEN del growth 64.
Screening CCOc1ccccc1NC(=O)c1cccc(NC(=O)c2ccco2)c1 returned HCT116 bCat-KO 103, H69AR inhibit 25*, PTEN del growth 98, HUVEC inhibit 58 and Fibroblast inh 60.
COc1cc(/C=N/c2oc(-c3ccccc3)cc2C#N)ccc1O was read as HCT116 bCat-KO 95 and PTEN del growth 105.
Screening CCOC(=O)c1c(CN2CCN(C)CC2)oc2ccc(OC)cc12 returned HCT116 bCat-KO 98, H69AR inhibit 88, PTEN del growth 97, HUVEC inhibit 92 and Fibroblast inh 105.

Screening data from PubChem.
